MEKK2wt PB1 HTS: raises or lowers MEK5 binding to wildtype human MEKK2 PB1 domain | binding response (% of control), % at 10 µM | AID 1531 | hit rate 1.1% among 290,000 | Q9Y2U5 | bead flow cytometry, Alexa488-MEK5 binding to MEKK2 WT; actives lie on both sides; in the data active = binding response below about 67% or above about 130%
MEKK3 PB1 HTS: MEKK3-MEK5 PB1 interaction, increase or decrease; Q99759; bead-based flow cytometry, Alexa488-MEK5 binding to MEKK3; actives lie on both sides; 0 = blocked by unlabeled MEK5, 100 = vehicle; binding response (% of control), % at 10 µM; hit rate 1.4% among 290,000; AID 1529;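 active = binding response more than 3 SD above or below the average of its plate-row segment, actives on both sides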;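 also: Alexa488 bead fluorescence after subtracting the streptavidin-only scavenger bead signal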
Target sequence (Q99759 whole entry, looked up): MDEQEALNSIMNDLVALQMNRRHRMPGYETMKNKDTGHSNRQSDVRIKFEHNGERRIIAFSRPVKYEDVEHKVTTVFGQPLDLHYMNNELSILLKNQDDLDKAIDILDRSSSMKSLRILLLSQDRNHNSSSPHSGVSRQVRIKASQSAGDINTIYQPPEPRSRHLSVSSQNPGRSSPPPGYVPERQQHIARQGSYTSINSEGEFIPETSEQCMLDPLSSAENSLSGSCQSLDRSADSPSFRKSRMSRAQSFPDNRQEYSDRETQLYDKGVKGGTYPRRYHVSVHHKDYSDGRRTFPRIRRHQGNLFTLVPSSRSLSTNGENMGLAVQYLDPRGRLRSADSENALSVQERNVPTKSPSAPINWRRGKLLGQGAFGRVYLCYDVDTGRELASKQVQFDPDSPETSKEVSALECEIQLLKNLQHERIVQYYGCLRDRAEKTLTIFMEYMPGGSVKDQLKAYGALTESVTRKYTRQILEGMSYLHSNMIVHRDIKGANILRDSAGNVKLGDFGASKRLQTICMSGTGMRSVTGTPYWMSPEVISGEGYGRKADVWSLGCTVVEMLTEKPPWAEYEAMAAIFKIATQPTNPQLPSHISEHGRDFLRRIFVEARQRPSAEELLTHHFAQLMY
T cell HTS: modulates CD8 T cell binding to vesicles; AID 2052; response (vesicle binding), % at 7 µM; 2C CD8+ T cell-vesicle binding, flow cytometry; stronger effect = lower value; hit rate 0.068% among 330,000;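 active = response, share of CD8 T cells binding vesicles, and their 90th percentile fluorescence all below set limits, cut at about 80% in these data, passing the limit was not always enough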;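 also: values below 100% mean blocked vesicle binding to the CD8+ T cells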
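Also added: QL9-peptide-loaded Drosophila micro-vesicles bearing Ld, ICAM-1 and B7-1; Test system: purified 2C TCR transgenic mouse naive CD8+ T cells; Measured by: cytometric PE anti-B7-1 and Alexa647 anti-CD8 signals after 1% paraformaldehyde fixation; Timing: binding step 1.5 h, 37 °C, antibody labelling 20 min, ice.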
UCH37 DUB inh: human UCH37 deubiquitinating enzyme inhibition. purified proteasome/UCH37, Ub-AMC cleavage fluorescence. inhibition, % (no concentration beside the values). hit rate 0.33% among 330,000. Q9Y5K5;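 active = mean inhibition over replicate wells above about 20%, limit read from the data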
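Test system – human UCH37 enzyme supplied as purified proteasome complex · Incubation – 30 min preincubation with enzyme, 25 min cleavage at room temperature · Detection – AMC fluorescence from Ub-AMC cleavage, excitation 355 nm, emission 460 nm · Benchmarks – no-proteasome wells (full inhibition) and compound-free wells (no inhibition)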
Rce1 inhib: blocks yeast Ras-converting enzyme; Q03530; yeast membranes, quenched prenylated peptide cleavage fluorescence; calls only; hit rate 0.27% among 290,000;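 active = fall in fluorescence gain of 50% or more versus controls, with final raw signal at or below 3038400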
MEKK2mut PB1 HTS: signal of MEK5 binding to mutant human MEKK2 PB1 domain | percent response, % at 10 µM | AID 1530 | hit rate 0.35% among 290,000 | bead flow cytometry, Alexa488-MEK5 binding to MEKK2 mutant; in the data active = percent response above about 24%, passing the limit was not always enough
MEKK2wt confirm: raises or lowers MEK5 binding to wildtype human MEKK2, retest; shares compounds with MEKK3 PB1 HTS; bead flow cytometry, Alexa488-MEK5 binding to MEKK2 WT; actives lie on both sides; binding response (% of control), % at 10 µM; hit rate 2.4% among 5,900; in the data active = binding response below about 16% or above about 210%; inactive = in between
MEKK2mut confirm: signal of MEK5 binding to mutant human MEKK2, retest; shares compounds with MEKK3 PB1 HTS; bead flow cytometry, Alexa488-MEK5 binding to MEKK2 mutant; percent response, % at 10 µM; hit rate 2% among 5,900; AID 1893; in the data active = percent response mostly above about 71%, no sharp cut-off; inactive = mostly below about 38%;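 also: higher means compound restores mutant binding toward wildtype level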
MEKK3 confirm: confirmation of inhibitors of MEK5 binding to human MEKK3; binding response (% of control), % at 10 µM; bead flow cytometry, Alexa488-MEK5 binding to MEKK3; stronger effect = lower value; AID 1894; hit rate 1.8% among 5,900; shares compounds with MEKK3 PB1 HTS;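 active = binding response below 72% of control, or above a set upper limit, though filed actives all read lower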
A number is an active result; – = inactive; · = no result shown; [ ] = dose if it differs, or a comment. Only some compounds are listed: those with a hit (about 2.5% of all), similar ones and a draw of the others.

SMILES | MEKK2wt PB1 HTS | MEKK3 PB1 HTS | T cell HTS | UCH37 DUB inh | Rce1 inhib | MEKK2mut PB1 HTS | MEKK2wt confirm | MEKK2mut confirm | MEKK3 confirm
COc1cc(S(=O)(=O)N(Cc2cccnc2)Cc2ccco2)ccc1-n1cnnn1 | – | 80.0[inhibitor] | – | – | – | – | – | – | –
CC(=NNC(=O)c1nnn(-c2nonc2N)c1-c1cccs1)c1ccc(C)cc1 | · | · | · | – | · | · | · | · | ·
Oc1ccccc1-c1nnc(-c2ccc(C(F)(F)F)cc2)o1 | – | 81.0[inhibitor] | – | – | – | – | – | – | –
CCOc1cc(C=NNC(=O)c2nn(C)cc2Br)ccc1OCc1ccccc1Cl | · | · | · | – | · | · | · | · | ·
COc1ccc(C2N(c3ccccc3)C(=S)N3CCCN23)cc1 (stereo not drawn) | – | 139.0 | – | – | – | – | – | – | –
O=C(CN1c2ccccc2Sc2ccccc21)NN=Cc1ccc(Cl)cc1Cl | · | · | · | – | · | · | · | · | ·
COc1cc(C=NNC(=O)c2ccc(CSc3nncn3C)cc2)ccc1OCC(=O)N1CC(C)OC(C)C1 (stereo not drawn) | · | · | · | – | · | · | · | · | ·
COc1ccc(OC)c(C=NNC(=O)CCc2c(C)n[nH]c2C)c1 | · | · | · | – | · | · | · | · | ·
COc1ccc(-c2nc(C(=O)NCCCN3CCOCC3)cc3c2[nH]c2ccccc23)cc1OC | 137.0 | – | – | – | – | – | – | – | –
CC(C(=O)c1ccc(-c2ccccc2)cc1)[n+]1ccccc1 (stereo not drawn) | – | – | – | – | – | – | · | · | ·
Cc1ccc(S(=O)(=O)NN=Cc2cc3c(cc2[N+](=O)[O-])OCO3)cc1 | · | · | · | – | · | · | · | · | ·
CCC(C)(C)NC(=O)CN(C(=O)CCC(=O)Nc1nccs1)c1cccc(C)c1 | – | – | – | – | – | 26 | – | – | –
CN(C)CC#CCC(O)(c1ccccc1)C1CCCCC1 (stereo not drawn) | – | – | – | – | – | – | · | · | ·
Cc1oc(C)c(C(=O)O)c1C(=O)O | – | 45.0[inhibitor] | – | – | – | – | – | – | –
O=C(Nc1cccc(Cl)c1)Nc1cc(S(=O)(=O)N2CCCCC2)ccc1Cl | – | – | – | – | – | 78 | – | – | –
CC1CCN(N=Nc2nc3c([nH]2)c(=O)n(C)c(=O)n3C)CC1 | · | · | · | – | · | · | · | · | ·
CN(C)CCCN(C(=O)c1ccc(S(=O)(=O)N(C)C)cc1)c1nc2ccc(F)cc2s1 | – | – | – | – | – | – | · | · | ·
COc1ccc(OC)c(C2C3=C(CCCC3=O)Nc3nnnn32)c1 (stereo not drawn) | – | 133.0 | – | – | – | – | – | – | –
O=C(O)CCCC(=O)N1N=C(c2ccccc2)CC1c1ccc2nccnc2c1 (stereo not drawn) | – | 136.0 | – | – | – | – | – | – | –
O=C(O)c1ccc(C=NNC(=S)NCCN2CCOCC2)cc1 | · | · | · | – | · | · | · | · | ·
COc1ccc(Cl)cc1N(C(=O)Nc1cccc(Cl)c1)C1=NCC(C)S1 (stereo not drawn) | – | 129.0 | – | – | – | – | – | – | –
O=C(NNC(=O)c1ccc2ccccc2c1)c1cccc(Br)c1 | · | · | · | – | · | · | · | · | ·
CC(=O)NN=CC1=CCC2CC1C2(C)C (stereo not drawn) | · | · | · | – | · | · | · | · | ·
CNC(=O)CSc1nnc(-c2ccco2)n1-c1cccc(C)c1C | – | – | – | – | · | – | · | · | ·
c1ccc(-c2nc3ccccc3[nH]2)cc1 | – | – | – | – | – | – | · | · | ·
SMILES | MEKK2wt PB1 HTS | MEKK3 PB1 HTS | T cell HTS | UCH37 DUB inh | Rce1 inhib | MEKK2mut PB1 HTS | MEKK2wt confirm | MEKK2mut confirm | MEKK3 confirm
Cc1ccc2nc(C)cc(NN=Cc3cccnc3)c2c1 | · | · | · | – | · | · | · | · | ·
CN(C)CCCN(C(=O)c1ccc2c(c1)CCCC2)c1nc2ccc(F)cc2s1 | 142 | 138 | – | – | – | – | – | – | –
Cn1cccc1CC(=O)NN=Cc1ccc(Cl)c([N+](=O)[O-])c1 | · | · | · | – | · | · | · | · | ·
O=C(O)c1ccccc1C=NN1CCN(C2c3ccccc3-c3ccccc32)CC1 | · | · | · | – | · | · | · | · | ·
Cc1cccc(OCC(=O)Nc2ccccc2C(=O)N2CCOCC2)c1 | – | 130 | – | – | – | – | – | – | –
CCC(c1nc2ccccc2c(=O)n1CCN1CCOCC1)N1C(=O)c2ccccc2C1=O (stereo not drawn) | – | – | – | – | – | – | · | · | ·
CN1CCN(CCCNCc2cn(CCC#N)c3ccccc23)CC1 | 168 | – | – | – | – | 25 | – | – | –
NC(=O)CC(NC(=O)c1cccc(Br)c1)c1ccc(N2CCCCCC2)c([N+](=O)[O-])c1 (stereo not drawn) | – | – | – | – | – | – | · | · | ·
CS(=O)(=O)N1CCN(c2ccccc2NC(=O)Cc2ccc(Cl)cc2)CC1 | 2.0[inhibitor] | 2.0[inhibitor] | – | – | – | – | – | – | –
Cc1ccc(CNC(=O)COC(=O)CSc2ccc(Br)cc2C)cc1 | – | 130.0 | – | – | – | – | – | – | –
O=c1c(/C=C(\O)c2ccccc2)nc2ccccc2n1-c1ccccc1 | 58.0[inhibitor] | 81.0[inhibitor] | – | – | – | – | – | – | –
COc1ccc(C(CNC(=O)c2ccc(C)c(S(=O)(=O)Nc3ccccc3OC)c2)N2CCCC2)cc1 (stereo not drawn) | 154 | – | – | – | – | 29 | – | – | –
CS(=O)(=O)c1ccc(CNC(=O)[C@]2(C(F)(F)F)C[C@H](CCc3ccccc3)CCCO2)cc1 | – | 81[inhibitor] | – | – | – | – | – | – | –
Cc1ccc(S(=O)(=O)N(CC(=O)N2CCc3ccccc3C2)c2ccc(Cl)c(Cl)c2)cc1 | – | 146.0 | – | – | – | – | – | – | –
CCN1CCN(c2cc(C)c3cc(NC(=O)c4cc(OC)cc(OC)c4)ccc3n2)CC1 | 139.0 | – | – | – | – | – | – | – | –
COc1ccc(N(CC(=O)NN=Cc2ccccc2OC)S(=O)(=O)c2ccccc2)cc1 | · | · | · | – | · | · | · | · | ·
O=C(NC1CCN(Cc2ccccc2)CC1)C1CCN(c2nnc(-n3cccc3)s2)CC1 | 203.0 | – | – | – | – | 50.0 | – | – | –
Cc1c(Cl)ccc2c(C(=O)NCCN3CCCCC3)cc(-c3ccccn3)nc12 | 166 | – | – | – | – | – | – | – | –
Cc1ccc(C23CC4CC(CC(NC(=O)NCCN(C)C)(C4)C2)C3)cc1 | 156 | – | – | – | – | 31 | – | – | 35
O=C(c1ccc(Cl)cc1)[C@@H]1[C@@H]2C(=O)N(c3cccc4ccccc34)C(=O)[C@@H]2C2c3ccccc3C=NN21 (stereo partly drawn) | – | 153 | – | – | – | – | – | – | –
CC1CCN(c2ccc(C=Nn3nnnc3N)cc2[N+](=O)[O-])CC1 | · | · | · | – | · | · | · | · | ·
Cc1ccc(/C=N/NC(=O)c2csc(C)c2)o1 | – | – | – | · | – | – | · | · | ·
CSC(=S)NN=C(C)c1ccccc1 | · | · | · | – | · | · | · | · | ·
CC1=C(C(=O)OC2CCCC2)C(c2coc3ccccc3c2=O)C2=C(CCCC2=O)N1 (stereo not drawn) | – | 133.0 | – | – | – | – | – | – | –
O=[N+]([O-])c1cc(S(=O)(=O)N2CCCC2)ccc1NN=C1CCCc2ccccc21 | · | · | · | – | · | · | · | · | ·

Compound activity: PubChem, several laboratories
